# Assay outcomes deposited in PubChem by Broad Institute.
# PGC1a Ac signal = raises PGC1a acetylation signal in U2OS cells; U2OS PGC1a acetylation AlphaScreen, overnight; activation, % at 15.6 µM; 0.21% of 350,000 active; AID 651723;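 active means every replicate reaching activation of at least 50%, whatever the mean replicate activation; inconclusive means replicates that disagree or another doubt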;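 further: hits raise the AlphaScreen acetylation signal above neutral controls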
#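 Test system: U2OS cells expressing flag-PGC1a plus GCN5; Amount: 7000 U2OS cells per well; Compound: single test concentration per compound; Incubation: compound overnight at 37 °C, each detection step 1 h RT; Signal: AlphaScreen lysate read.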
# G6PC hep suppr = PGC-1a acetylation activators affecting G6PC expression in hepatocytes. shares compounds with PGC1a Ac signal. primary mouse hepatocytes, G6PC mRNA qPCR, forskolin. G6PC suppression (normalized activity, % of positive control; higher = more suppression), % at 26 µM. 240 tested, under 10 active. AID 743463;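 active means dose curves showing G6PC suppression whose half-maximal dose is at most twice the top valid dose; inconclusive means flat curves with moderate negative activity, or unreliable fits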;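 further: G6PC expression relative to GAPDH housekeeping gene as delta delta Ct; 0% = median of neutral control wells and 100% = median of positive control wells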
# PCK1 hep suppr = PGC-1a acetylation activators affecting PCK1 expression in hepatocytes; shares compounds with PGC1a Ac signal; primary mouse hepatocytes, PCK1 mRNA qPCR, forskolin-stimulated; PCK1 expression decrease, unspecified at 26 µM; 230 tested, under 10 active;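 active means compounds lowering PCK1 expression whose fitted half-maximal concentration is at most twice the top tested dose; inconclusive means flat fit with moderate opposite-direction effect, or poor fit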;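 further: values are delta delta Ct of PCK1 relative to GAPDH; higher delta delta Ct means lower PCK1 expression so positive values indicate hits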
# Hep PGC-1a down = PGC-1a acetylation activators affecting PGC-1a expression in hepatocytes; shares compounds with PGC1a Ac signal; primary mouse hepatocytes, PGC-1a mRNA qPCR, forskolin; top dose 26 µM; max activity (PGC-1a expression decrease), %; 240 tested, under 10 active;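 active means compound lowering PGC-1a expression with fitted half-maximal concentration at most twice its top tested dose; inconclusive means flat curve with moderate opposite-direction effect, or poor fit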;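 further: 0% = neutral control wells median and 100% = positive control wells median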
# Active calls of the source: *; ? = inconclusive; · = no result shown; [ ] = another dose, or the depositor's remark. Not all results are given here.
SMILES,PGC1a Ac signal,G6PC hep suppr,PCK1 hep suppr,Hep PGC-1a down
CCN(CC)c1cc(Cl)nc(N)n1,-43,·,·,·
Clc1ccccc1OCCCCN1CCCC1,-42,·,·,·
C#CCN1C(=O)C(O)(CC(=O)c2ccc(OC)c(OC)c2)c2ccccc21 (stereo not given),-43,·,·,·
COc1cc(C2Nc3cccc4cccc(c34)N2)cc(OC)c1OC(C)=O,-45,·,·,·
C[C@@H]1CN([C@H](C)CO)C(=O)c2c(c3ccccc3n2C)-c2ccccc2CO[C@@H]1CN(C)C(=O)Nc1ccc2c(c1)OCO2,?,9,78,?
COC(=O)c1ccc(OC)c(OC2CCCC2)c1,-89,·,·,·
NCCCCCC(=O)O,-51,·,·,·
CCOC(=O)C(=CNc1ccc(C)cc1C)C(=O)OCC,-41,·,·,·
Cc1ccc(Cl)cc1NC(=O)Cn1nc(-c2cccs2)ccc1=O,-40,-7,-25,17
COc1ccc(N(C(=O)c2snc(C(N)=O)c2N)C(C(=O)NC2CCCC2)c2ccco2)c(OC)c1 (stereo not given),?,·,6.7,-30
Cc1ccc2[nH]cc(C(=O)CN3CCN(c4ccccc4F)CC3)c2c1,-48,-39[8 µM],-18,25
COCCNC(=O)C(c1ccc(F)cc1)N(Cc1ccco1)C(=O)CCC(=O)Nc1nccs1 (stereo not given),-41,·,·,·
O=C1c2ccccc2C(=O)c2c1oc(C(F)(F)F)c2C(=O)c1ccccc1,-45,·,·,·
CCOC(=O)C1(Cc2ccccc2)CCN(Cc2cccc(OC)c2O)CC1,84*,20,39,?
CC(=O)c1ccc(N2CCN(C(=O)C(=O)c3c(C)[nH]c4ccccc34)CC2)cc1,66*,-37,-14,-14
CC(NCc1cccs1)C(=O)NC1CCCCC1 (stereo not given),-45,·,·,·
COc1ccc(/C=N/NC(=O)c2ccc(NC(=O)c3cccc([N+](=O)[O-])c3)cc2)c(OC)c1,-97,·,·,·
CCOc1ccc(Nc2nc(NCc3ccco3)nc(N)c2[N+](=O)[O-])cc1,-72,·,·,·
O=C(Nc1ccc(F)cc1)c1sc2cc(C(F)(F)F)cnc2c1-c1cccs1,-114,·,·,·
O=C(CN1CCC(n2nnc3cc(C(F)(F)F)ccc32)CC1)NCc1cccs1,·,14,22,52
NC(=O)C1CCCc2c1[nH]c1ccc(Cl)cc21 (stereo not given),·,1,-3,11
COC(=O)C[C@H]1c2cc(C(F)(F)F)ccc2S(=O)(=O)N1Cc1ccc(OC)cc1,106*,29,70,68
COC(=O)Cn1ccc(-c2ccc(Cl)cc2)c(C#N)c1=O,-49,·,·,·
Cc1ccccc1C(=O)Nc1ccc(C(=O)O)cc1NC(=O)c1ccccc1C,-41,·,·,·
O=C(Nc1ccc(-c2noc(-c3cccs3)n2)cc1)c1cccnc1,137*,-24,11,?
SMILES,PGC1a Ac signal,G6PC hep suppr,PCK1 hep suppr,Hep PGC-1a down
Fc1ccc(CO/N=C/C2=C(Cl)c3ccccc3CC2)cc1,-79,·,·,·
COc1ccc2sc(C)[n+](C)c2c1,-55,·,·,·
O=C(COc1ccc(Cl)cc1Cl)NCCCN1CCOCC1,-41,·,·,·
CCOCCCNc1nc2c(c(=O)n(C)c(=O)n2C)n1CCCc1ccccc1,-40,·,·,·
O=C(Cc1ccccc1)Nc1cccc(-c2nc3ncccc3o2)c1,122*,285,108,53
CN1CCN(/N=C/c2ccc(OCc3ccccc3)cc2)CC1,-41,·,·,·
COc1ccccc1CNC(=O)C[C@@H]1CC[C@@H]2[C@H](COC[C@H](O)CN2C(=O)Nc2ccc(Cl)cc2)O1,-56,·,·,·
CSc1cccc(N2CC(C(=O)NCCN3C(=O)S/C(=C\c4cccnc4)C3=O)CC2=O)c1 (stereo not given),-75,·,·,·
Cc1ccc(C)c(NC(=S)Nc2cccc3cnccc23)c1,-51,·,·,·
Nc1nccc(-c2ccc(-n3cnc4ccccc43)cc2)n1,-44,·,·,·
COc1ccc(N2C(=O)CC2(/C=C/c2ccccc2OC)C(=O)NC2CCCC2)cc1 (stereo not given),-45,·,·,·
COc1ccc(CN(CCC(C)C)S(=O)(=O)c2ccccc2Br)cc1,74*,·,51,99
CCn1cnc2cc(NCc3ccc(N(C)C)cc3)ccc21,-40,243,·,?
COc1ccc(C(C)(O)c2nc(-c3ccc(S(C)(=O)=O)cc3)cs2)cc1 (stereo not given),?,-43,16,49
Cc1ccc(S(=O)(=O)N2CCN(C(=O)CSc3nc4ccccc4c(=O)[nH]3)CC2)c(C)c1,-44,·,·,·
CC(C)NC(=O)Nc1ccc2c(c1)C(=O)N([C@@H](C)CO)C[C@@H](C)[C@@H](CN(C)S(=O)(=O)c1ccccc1)OCCCC[C@H](C)O2,-105,·,·,·
COc1ccc(C2c3c(oc4ccccc4c3=O)C(=O)N2CCN2CCOCC2)cc1OC (stereo not given),-46,·,·,·
COC(=O)C1CCN(Cc2nnc(-c3ccccc3)o2)CC1,-47,·,·,·
CC(=O)c1ccc(OCC(=O)OCC(=O)Nc2sccc2C(N)=O)cc1,56*,9,17[8 µM],58
Cn1nc(C(C)(C)C)cc1NC(=O)C1(C)CCN1C(=O)C1(c2ccccc2)CCCC1 (stereo not given),-55,·,·,·
CCCCC(=O)Nc1ccc(NC(=O)c2cccs2)cn1,-49,·,·,·
COc1ccc(Nc2nnc(-c3ccc(C(N)=O)cc3)c3ccccc23)cc1,89*,157,78,111
Cc1c(C(=O)OCC(=O)c2c(N)n(CC(C)C)c(=O)n(C)c2=O)oc2ccccc12,64*,66,81,9
c1csc(CNc2ncnc3ccc(-c4ccoc4)cc23)c1,-50,·,·,·
COc1ccc(-c2cc(-c3ccccc3)c(C#N)c(S(C)=O)n2)cc1 (stereo not given),-85,·,·,·
SMILES,PGC1a Ac signal,G6PC hep suppr,PCK1 hep suppr,Hep PGC-1a down
COc1ccc(N=C2SCC(c3ccc(C)cc3)=NN2CCO)cc1,-78,·,·,·
Cc1cc(C(=O)Nc2cccc3c2O[C@H](CN(C)C(=O)Nc2ccc4c(c2)OCO4)[C@@H](C)CN([C@H](C)CO)C3=O)n(C)n1,-58,·,·,·
Cc1ccccc1NC1=C/C(=N\S(=O)(=O)c2cccs2)c2ccccc2C1=O,-88,·,·,·
N#Cc1c(N)c(C(=O)c2ccccc2)n2ccccc12,-49,·,·,·
Cc1ccc(S(=O)(=O)Nc2ccccc2C(=O)NCc2cccnc2)cc1,-91,·,·,·
CCOC(=O)C1=Nc2ccccc2C1=[N+]=[N-],-45,·,·,·
CCN(CC)c1ccc(N)cc1S(=O)(=O)Nc1ccccc1OC,57*,-10,79,25
CCCN(CCC)CCNC(=O)c1cc2c(=O)n(CC)c3ccccc3c2s1,-43,·,·,·
O=C1/C(=C\c2ccc(Cl)c(Cl)c2)CN(C(=O)CCN2CCOCC2)C/C1=C/c1ccc(Cl)c(Cl)c1,-54,·,·,·
CC(C)(C)OC(=O)NCCc1nnc(SCc2ccc(Cl)cc2)o1,-41,·,·,·
CC(=O)N(C1=C(N2CCOCC2)C(=O)c2ccccc2C1=O)c1ccc(C(=O)O)cc1,-40,·,·,·
OC[C@@H]1CN(Cc2ccccc2)C[C@H](n2cnc3c(NCc4ccco4)ncnc32)O1,-101,·,·,·
Cc1ccc(S(=O)(=O)N(CC2CO2)c2ccccc2[N+](=O)[O-])cc1 (stereo not given),-79,·,·,·
